An excerpt weighted towards active compounds, which were near 4.8% of everything screened.
T cruzi inh = inhibitors of intracellular T. cruzi growth, primary screen, luminescence, NIH3T3 host cells. actives 1.4% (n = 300,000). T. cruzi beta-gal in NIH3T3, 90 h. inhibition, % (concentration not given with the values);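 active means mean inhibition across valid replicates above about 55%, limit read from the data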;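 further: signal also drops with host cell toxicity which is not excluded here; higher percent means less beta-gal luminescence so fewer parasites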
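System – NIH/3T3 host cells with β-galactosidase reporter T. cruzi · Doses – single 50 nL compound addition per well in DMSO · Reagent – 5000 T. cruzi trypomastigotes/well · Medium – Low-serum DMEM with 2% FBS · Timing – ≥90 h infection period, 3 h prior cell attachment · Evaluation – parasite load inhibition, % · Technique – GalScreen luminescence, 60 min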
Jurkat NFkB inh = inhibitors of induced NF-kB luciferase reporter, primary screen, TCR NF-kB activation inhibitor project, cell-based, luminescence, uHTS; Jurkat, PMA/ionomycin-induced NF-kB luciferase reporter; inhibition, % at 4 µM; actives 0.53% (n = 330,000); AID 435003, 2010; in the data active means inhibition above about 50%
GPR7 antagonist = GPR7 receptor antagonists, primary screen, cell-based, fluorescence, single concentration; GPR7-expressing cells, fluorescence antagonist assay; inhibition, % at 4.4 µM; actives 1.1% (n = 290,000); AID 1861, 2009; in the data active means inhibition above about 16%, passing the limit was not always enough;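 further: cells stimulated with the agonist NPW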
Target sequence (P48145 whole entry, looked up): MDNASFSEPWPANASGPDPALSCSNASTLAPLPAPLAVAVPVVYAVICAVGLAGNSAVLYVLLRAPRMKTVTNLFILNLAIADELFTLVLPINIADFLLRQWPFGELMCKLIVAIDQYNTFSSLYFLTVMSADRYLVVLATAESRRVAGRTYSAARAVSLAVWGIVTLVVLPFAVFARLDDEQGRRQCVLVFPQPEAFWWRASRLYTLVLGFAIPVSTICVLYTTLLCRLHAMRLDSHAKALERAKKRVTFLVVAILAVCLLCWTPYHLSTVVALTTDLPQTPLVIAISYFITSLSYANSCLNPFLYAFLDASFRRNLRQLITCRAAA
697 NFkB inh = inhibitors of PMA/ionomycin-induced NF-kB reporter, 697 cells, primary screen, B-cell NF-kB inhibitor project, cell-based, luminescence, uHTS; AID 435022, 2010; 697 B-cell NF-kB luciferase reporter, 16 h; actives 0.33% (n = 330,000); inhibition, % at 4 µM; in the data active means inhibition above about 35%
HSF1 inh = HSF1 inhibitors in luciferase reporter cells, primary screen, cell-based, NIH3T3, luminescence; actives 0.77% (n = 300,000); NIH3T3-HGL HSE-luciferase, MG132-induced, luminescence 8 h; stronger effect = lower value; activity change, negative = inhibition, % at 7.5 µM (by protocol); AID 2098, 2009;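 active means more than half of replicate wells show activity change below -50%, luminescence cut by over half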;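 further: luciferase reports HSF-1 transcriptional activity via heat shock element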
HSF1 activator = HSF-1 activators, primary screen, NIH3T3-HGL cells, MG132 stress, luminescence, single point | NIH3T3-HGL HSF-1 luciferase reporter, 8 h; 100% = twice DMSO control signal | activation, % at 9 µM | actives 1.7% (n = 300,000);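 active means mean replicate activation of at least 50% with a set share of replicates each reaching 50%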
Jurkat NFkB conf = PMA/ionomycin-induced NF-kB reporter inhibitors, Jurkat retest, confirmation, T-cell NF-kB inhibitor project, cell-based, luminescence, single concentration; inhibition, % at 4 µM; Jurkat NF-kB luciferase, 16 h; actives 27% (n = 2,700); shares compounds with Jurkat NFkB inh;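 active means inhibition reaching about 45% at 4 µM in either replicate, limit read from the data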
697 NFkB conf = PMA/ionomycin-induced NF-kB reporter inhibitors, 697 retest, confirmation, B-cell NF-kB inhibitor project, cell-based, luminescence, single concentration | 697 B-cell NF-kB luciferase, 16 h | shares compounds with 697 NFkB inh | AID 449746, 2010 | actives 35% (n = 2,000) | inhibition, % at 4 µM; in the data active means inhibition mostly above about 28%, no sharp cut-off; inactive means mostly below about 22%
Large screens that a line does not name were inactive (follow-up assays come after a bar, where shown).

Cc1ccc(NC(CC(=O)c2ccccc2)C(=O)O)cc1Cl (stereo not given)	none | Jurkat NFkB conf inactive | 697 NFkB conf inactive
O=C(O)c1cccc(COc2ccc(CO)cc2Cl)c1	Jurkat NFkB inh 94, 697 NFkB inh 75, HSF1 inh -91 (no result: GPR7 antagonist) | Jurkat NFkB conf 89 | 697 NFkB conf 59
COc1ccc(NS(=O)(=O)c2cccc(C(=O)NNC(=O)c3ccccc3OC)c2)cc1	none (no result: GPR7 antagonist)
Cc1ccc(-c2nc3cc(NC(=O)C(C)C)ccc3o2)cc1C	none | Jurkat NFkB conf inactive | 697 NFkB conf inactive
Cc1ccc(NC(=O)C(=O)c2c[nH]c3ccccc23)cc1	HSF1 activator 84 | Jurkat NFkB conf inactive | 697 NFkB conf inactive
CCOc1ccc(OCc2cccc(C(=O)O)c2)cc1	Jurkat NFkB inh 88, 697 NFkB inh 92, HSF1 inh -93 (no result: GPR7 antagonist) | Jurkat NFkB conf 90 | 697 NFkB conf 77
COc1ccc(C(=O)/C(C#N)=N/Nc2ccc([N+](=O)[O-])cc2)cc1	Jurkat NFkB inh 60, 697 NFkB inh 53 (no result: HSF1 inh, HSF1 activator) | Jurkat NFkB conf 59 | 697 NFkB conf inactive
FC(F)(F)c1ccc(/C=N/N2CCN(Cc3cccc4ccccc34)CC2)cc1	none
Nn1c(C2CCC2)nc2cc(Cl)ccc2c1=O	none
CCOC(=O)C1=CNS(=O)(=O)NC1c1cccc(O)c1 (stereo not given)	none (no result: T cruzi inh, Jurkat NFkB inh, GPR7 antagonist, HSF1 inh, HSF1 activator)
CC(C)(C)C(=O)CSc1ncnc2c1cnn2-c1ccccc1	none | Jurkat NFkB conf inactive | 697 NFkB conf inactive
O=C(OCC(F)(F)F)c1cccc(COc2ccc3ccccc3c2)c1	Jurkat NFkB inh 77, 697 NFkB inh 58, HSF1 inh -62 | Jurkat NFkB conf inactive | 697 NFkB conf 33
Cc1nn(-c2ccccc2)c(C)c1C(=O)OCC(=O)N(C)c1c(N)n(Cc2ccccc2)c(=O)[nH]c1=O	none (no result: GPR7 antagonist)
CN(CC(=O)Nc1ccccc1Cl)C(=O)COC(=O)CN1C(=O)NC2(CCCC2)C1=O	none
Cc1cc2nc(-c3ccc(NC(=O)C(C)C)cc3)oc2cc1C	none | Jurkat NFkB conf inactive | 697 NFkB conf inactive
CS/C(=C\[N+](=O)[O-])Nc1ccccc1	none
CCCCCCCCCCC(=O)Nc1cccnc1	none
O=C(O)c1cccc(COc2ccc3c(c2)CCC3)c1	Jurkat NFkB inh 70, 697 NFkB inh 61, HSF1 inh -79 | Jurkat NFkB conf 64 | 697 NFkB conf 45
Cc1ccc(-c2nc3cc(NC(=O)C(C)C)ccc3o2)cc1	none | Jurkat NFkB conf inactive | 697 NFkB conf inactive
COc1ccc(CNCCC(c2ccccc2)c2ccc(OC(C)C)cc2)cc1OC (stereo not given)	none
O=C(N=c1nc2ccccn2s1)c1ccccc1	none (no result: GPR7 antagonist) | Jurkat NFkB conf inactive | 697 NFkB conf inactive
Cc1cc(CSc2ccccc2)ccc1NC(=O)c1ccc(CN2CCOCC2)cc1	Jurkat NFkB inh 70, 697 NFkB inh 49 | Jurkat NFkB conf 73 | 697 NFkB conf 47
CC(=O)C1=C(C)NC(SCC(N)=O)=C(C#N)C1CC(C)C (stereo not given)	none
CCOC(=O)c1ccc(NC(=S)NNC(=O)C2(C)CC2(Cl)Cl)cc1 (stereo not given)	none
Cn1nc(CC(=O)Nc2ccc3c(c2)CCC3)c2ccccc2c1=O	Jurkat NFkB inh 59, 697 NFkB inh 41 | Jurkat NFkB conf 68 | 697 NFkB conf 47
O=C(Nc1ccc(Br)cc1)NC1CCCCCCC1	none | Jurkat NFkB conf inactive
CC(=O)c1ccc(N=Nc2ccc(C)cc2)cc1	none | 697 NFkB conf inactive
CCOc1ccccc1C(=O)Nc1ccc(C(=O)c2ccccc2)cc1	none
COC(=O)/C(=C1/Oc2cc(C)oc(=O)c2S1)C(F)(F)F	Jurkat NFkB inh 69, HSF1 inh -79 | Jurkat NFkB conf inactive | 697 NFkB conf inactive

Source: PubChem BioAssay (several laboratories)
